ChEMBL document CHEMBL1135791, “Lysergamides of isomeric 2,4-dimethylazetidines map the binding orientation of the diethylamide moiety in the potent hallucinogenic agent N,N-diethyllysergamide (LSD)” (J Med Chem, 2002)
Several values for one entry are separate records, joined by “and”; a condition that tells them apart may be missing. Equal values may be shown once.

Legend:
[1] = biological target: 5-hydroxytryptamine receptor 1E (Homo sapiens, UniProt P28566); assay: Binding affinity towards 5-hydroxytryptamine 1E receptor
Sequence of 5-hydroxytryptamine receptor 1E (P28566 whole entry): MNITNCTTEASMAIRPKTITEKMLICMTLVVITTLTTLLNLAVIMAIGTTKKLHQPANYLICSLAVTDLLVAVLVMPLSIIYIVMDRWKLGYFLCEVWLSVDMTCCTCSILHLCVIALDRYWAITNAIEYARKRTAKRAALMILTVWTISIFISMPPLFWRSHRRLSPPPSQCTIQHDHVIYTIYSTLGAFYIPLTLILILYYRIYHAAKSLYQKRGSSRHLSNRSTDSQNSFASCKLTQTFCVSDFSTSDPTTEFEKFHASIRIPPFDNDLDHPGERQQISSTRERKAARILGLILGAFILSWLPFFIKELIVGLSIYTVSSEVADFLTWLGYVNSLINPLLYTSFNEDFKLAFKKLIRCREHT
Outline: (§1)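 Screening-panel competition binding. […] Each Ki was replicated 2–3 times and is reported as mean ± SEM from nonlinear fitting. Receptor source and radioligand are not given beyond an online protocol.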

[2] = biological target: T1, 5-hydroxytryptamine receptor 1D (Homo sapiens, UniProt P28221); assay: Binding affinity towards 5-hydroxytryptamine 1D receptor alpha using [3H]8-OH-DPAT as radioligand
T1 sequence (P28221 whole entry): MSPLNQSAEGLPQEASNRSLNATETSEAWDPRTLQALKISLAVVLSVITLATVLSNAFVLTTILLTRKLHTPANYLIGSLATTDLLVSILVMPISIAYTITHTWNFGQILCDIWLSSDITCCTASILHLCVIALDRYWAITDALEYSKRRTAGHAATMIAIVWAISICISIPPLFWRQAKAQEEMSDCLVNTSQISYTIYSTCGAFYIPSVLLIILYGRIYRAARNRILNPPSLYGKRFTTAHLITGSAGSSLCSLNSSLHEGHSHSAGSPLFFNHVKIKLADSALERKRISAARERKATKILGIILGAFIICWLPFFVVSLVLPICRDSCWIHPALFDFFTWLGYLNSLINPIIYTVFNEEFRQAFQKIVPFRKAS

D(1A) dopamine receptor [3] = biological target: T2, D(1A) dopamine receptor (Mus musculus, UniProt Q61616); assay: Binding affinities towards Dopamine receptor D1; outline: as §1
T2 sequence (Q61616 whole entry): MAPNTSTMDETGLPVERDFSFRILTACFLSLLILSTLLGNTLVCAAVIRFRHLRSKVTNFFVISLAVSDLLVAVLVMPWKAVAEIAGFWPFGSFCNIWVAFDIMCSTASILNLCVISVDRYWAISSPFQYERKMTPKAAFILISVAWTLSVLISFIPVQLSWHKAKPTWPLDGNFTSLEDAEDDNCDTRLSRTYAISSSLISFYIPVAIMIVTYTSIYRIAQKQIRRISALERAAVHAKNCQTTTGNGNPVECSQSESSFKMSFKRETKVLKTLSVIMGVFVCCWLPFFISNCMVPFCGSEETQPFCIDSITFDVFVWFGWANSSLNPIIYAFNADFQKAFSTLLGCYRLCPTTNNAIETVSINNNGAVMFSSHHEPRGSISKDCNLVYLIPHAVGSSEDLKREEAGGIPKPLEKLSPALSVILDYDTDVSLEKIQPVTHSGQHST

D(2) dopamine receptor [4] = biological target: T3, D(2) dopamine receptor (Homo sapiens, UniProt P14416); assay: Binding affinity towards Dopamine receptor D2
T3 sequence (P14416 whole entry): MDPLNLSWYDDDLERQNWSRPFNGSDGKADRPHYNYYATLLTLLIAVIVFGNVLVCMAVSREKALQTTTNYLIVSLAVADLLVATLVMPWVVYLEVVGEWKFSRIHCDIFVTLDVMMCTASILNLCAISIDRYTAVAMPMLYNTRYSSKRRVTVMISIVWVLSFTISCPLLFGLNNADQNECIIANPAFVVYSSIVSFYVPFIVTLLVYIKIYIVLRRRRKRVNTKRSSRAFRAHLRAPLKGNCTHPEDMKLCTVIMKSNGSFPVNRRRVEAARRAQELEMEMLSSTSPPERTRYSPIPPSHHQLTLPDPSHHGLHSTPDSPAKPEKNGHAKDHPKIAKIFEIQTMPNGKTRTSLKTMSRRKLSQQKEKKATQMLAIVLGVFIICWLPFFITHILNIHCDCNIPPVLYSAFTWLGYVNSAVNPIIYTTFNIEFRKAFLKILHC

D(4) dopamine receptor = biological target: T4, D(4) dopamine receptor (Homo sapiens, UniProt P21917); assay: Binding affinity towards Dopamine receptor D4
T4 sequence (P21917 whole entry): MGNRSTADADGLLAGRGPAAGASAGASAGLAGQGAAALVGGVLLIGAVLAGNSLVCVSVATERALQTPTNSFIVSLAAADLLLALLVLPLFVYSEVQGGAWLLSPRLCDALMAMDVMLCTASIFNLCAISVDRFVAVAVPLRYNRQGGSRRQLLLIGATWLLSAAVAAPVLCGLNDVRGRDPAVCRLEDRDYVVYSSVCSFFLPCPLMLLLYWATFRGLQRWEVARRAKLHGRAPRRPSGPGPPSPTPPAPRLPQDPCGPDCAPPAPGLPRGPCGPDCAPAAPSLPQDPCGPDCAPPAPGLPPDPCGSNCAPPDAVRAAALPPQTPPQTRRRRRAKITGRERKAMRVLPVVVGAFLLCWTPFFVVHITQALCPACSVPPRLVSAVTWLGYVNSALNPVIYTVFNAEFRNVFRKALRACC
Outline: (§2)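 Screening-panel competition binding. Each Ki was replicated 2–3 times and is reported as mean ± SEM from nonlinear fitting. Receptor source and radioligand are not given beyond an online protocol.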

D(3) dopamine receptor = D(3) dopamine receptor (Homo sapiens, UniProt P35462); assay: Binding affinity towards Dopamine receptor D3
Sequence of D(3) dopamine receptor (P35462 whole entry): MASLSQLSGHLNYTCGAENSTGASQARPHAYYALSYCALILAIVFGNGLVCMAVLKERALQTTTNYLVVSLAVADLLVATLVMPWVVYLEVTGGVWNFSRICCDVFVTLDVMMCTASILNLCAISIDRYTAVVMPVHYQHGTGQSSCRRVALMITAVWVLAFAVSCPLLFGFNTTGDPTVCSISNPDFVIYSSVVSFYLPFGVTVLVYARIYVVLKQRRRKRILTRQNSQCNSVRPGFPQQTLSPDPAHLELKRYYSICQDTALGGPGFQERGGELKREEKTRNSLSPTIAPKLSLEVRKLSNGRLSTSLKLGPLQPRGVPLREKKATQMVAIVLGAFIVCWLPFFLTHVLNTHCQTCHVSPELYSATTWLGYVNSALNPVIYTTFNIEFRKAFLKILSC

D(1B) dopamine receptor = D(1B) dopamine receptor (Homo sapiens, UniProt P21918); assay: Binding affinity towards Dopamine receptor D5; outline: as §2
Sequence of D(1B) dopamine receptor (P21918 whole entry): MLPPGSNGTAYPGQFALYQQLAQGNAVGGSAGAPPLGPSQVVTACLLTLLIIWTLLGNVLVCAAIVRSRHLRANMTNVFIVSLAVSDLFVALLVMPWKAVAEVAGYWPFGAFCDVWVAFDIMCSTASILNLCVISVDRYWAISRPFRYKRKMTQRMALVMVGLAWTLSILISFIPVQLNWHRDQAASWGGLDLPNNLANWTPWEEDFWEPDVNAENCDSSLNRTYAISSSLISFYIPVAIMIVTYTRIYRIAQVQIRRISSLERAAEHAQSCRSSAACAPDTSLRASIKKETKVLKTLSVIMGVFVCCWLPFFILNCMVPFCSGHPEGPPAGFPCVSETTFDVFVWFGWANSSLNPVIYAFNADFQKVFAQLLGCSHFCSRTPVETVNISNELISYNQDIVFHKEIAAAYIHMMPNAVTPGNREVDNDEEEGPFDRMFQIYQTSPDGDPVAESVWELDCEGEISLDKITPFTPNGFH

Rattus norvegicus [5] = assay: Percentage of rats disrupted after 0.01 mg/kg, 0.023 uM/kg dose; format: functional
Outline: (§3)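 LSD-trained rats (0.08 mg/kg ip vs saline, two-lever, FR50) were given the test drug ip 30 min before extinction sessions, with ≥8 rats per dose. A session was scored as disrupted if 50 presses on one lever were not completed within 5 min. The value is the percentage of rats disrupted at each dose.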

Rattus norvegicus [6] = assay: Percentage of rats disrupted after 0.02 mg/kg, 0.046 uM/kg dose; format: functional; outline: as §3
Rattus norvegicus [7] = assay: Percentage of rats disrupted after 0.04 mg/kg, 0.093 uM/kg dose; format: functional; outline: as §3
Rattus norvegicus [8] = assay: Percentage of rats disrupted after 0.08 mg/kg, 0.186 uM/kg dose (95%CI); format: functional; outline: as §3
Rattus norvegicus [9] = assay: Effective dose in rats as nmol/kg after 0.04 mg/kg, 0.093 uM/kg dose (95%CI); format: functional
Rattus norvegicus [10] = assay: Percentage of rats selecting drug lever (SDL) after 0.08 mg/kg, 0.186 uM/kg dose; format: functional
Rattus norvegicus [11] = assay: Percentage of rats selecting drug lever (SDL) after 0.04 mg/kg, 0.093 uM/kg dose; format: functional
Rattus norvegicus [12] = assay: Percentage of rats selecting the drug lever (SDL) after 0.01 mg/kg, 0.023 uM/kg dose; format: functional
Rattus norvegicus [13] = assay: Percentage of rats selecting the drug lever (SDL) after 0.02 mg/kg, 0.046 uM/kg dose; format: functional
Rattus norvegicus [14] = assay: Effective dose as nmol/kg after 0.02 mg/kg, 0.046 uM/kg dose (95%CI); format: functional
[15] = biological target: T5, 5-hydroxytryptamine receptor 1A (Homo sapiens, UniProt P08908); assay: Binding affinity against 5-hydroxytryptamine 1A receptor using [3H]8-OH-DPAT as radioligand
T5 sequence (P08908 whole entry): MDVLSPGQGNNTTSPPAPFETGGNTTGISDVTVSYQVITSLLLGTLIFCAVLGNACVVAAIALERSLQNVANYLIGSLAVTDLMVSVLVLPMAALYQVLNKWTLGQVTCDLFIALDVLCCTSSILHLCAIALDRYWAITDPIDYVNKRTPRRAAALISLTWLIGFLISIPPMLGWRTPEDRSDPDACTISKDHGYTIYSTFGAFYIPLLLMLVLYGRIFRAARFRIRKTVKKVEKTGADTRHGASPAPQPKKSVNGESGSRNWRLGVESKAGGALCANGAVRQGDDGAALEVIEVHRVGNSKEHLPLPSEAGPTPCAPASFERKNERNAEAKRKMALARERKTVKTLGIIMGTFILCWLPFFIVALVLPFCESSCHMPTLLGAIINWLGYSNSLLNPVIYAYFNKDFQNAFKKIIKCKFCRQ
Outline: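 Competition binding at human 5-HT1A stably expressed in CHO cells (maintained in MEM, 10% dialyzed FBS, hygromycin B; serum-free 5 h before harvest, pellets stored –80 °C). 0.80 nM [3H]8-OH-DPAT, buffer 50 mM Tris/0.5 mM EDTA/10 mM MgCl2 pH 7.4, 60 min at 25 °C, filtration.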

[16] = biological target: T1, 5-hydroxytryptamine receptor 1D; assay: Binding affinities against 5-hydroxytryptamine 1D receptor alpha; outline: as §1
[17] = biological target: T6, 5-hydroxytryptamine receptor 2B (Homo sapiens, UniProt P41595); assay: Binding affinities against 5-hydroxytryptamine 2B receptor; outline: as §1
T6 sequence (P41595 whole entry): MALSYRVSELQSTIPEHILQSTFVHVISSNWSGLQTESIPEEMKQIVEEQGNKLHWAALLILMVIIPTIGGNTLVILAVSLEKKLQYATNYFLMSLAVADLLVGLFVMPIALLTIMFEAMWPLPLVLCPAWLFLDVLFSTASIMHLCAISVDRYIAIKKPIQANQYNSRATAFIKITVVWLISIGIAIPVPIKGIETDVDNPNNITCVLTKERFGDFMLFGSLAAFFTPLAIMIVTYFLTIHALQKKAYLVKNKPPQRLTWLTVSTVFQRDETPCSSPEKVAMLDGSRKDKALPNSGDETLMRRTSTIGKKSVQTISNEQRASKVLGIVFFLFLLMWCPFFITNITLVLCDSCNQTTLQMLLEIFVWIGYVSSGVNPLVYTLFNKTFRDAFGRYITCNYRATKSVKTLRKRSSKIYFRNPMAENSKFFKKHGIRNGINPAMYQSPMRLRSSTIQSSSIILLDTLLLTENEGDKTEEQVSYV

[18] = biological target: T7, 5-hydroxytryptamine receptor 6 (Homo sapiens, UniProt P50406); assay: Binding affinities against 5-hydroxytryptamine 6 receptor; outline: as §1
T7 sequence (P50406 whole entry): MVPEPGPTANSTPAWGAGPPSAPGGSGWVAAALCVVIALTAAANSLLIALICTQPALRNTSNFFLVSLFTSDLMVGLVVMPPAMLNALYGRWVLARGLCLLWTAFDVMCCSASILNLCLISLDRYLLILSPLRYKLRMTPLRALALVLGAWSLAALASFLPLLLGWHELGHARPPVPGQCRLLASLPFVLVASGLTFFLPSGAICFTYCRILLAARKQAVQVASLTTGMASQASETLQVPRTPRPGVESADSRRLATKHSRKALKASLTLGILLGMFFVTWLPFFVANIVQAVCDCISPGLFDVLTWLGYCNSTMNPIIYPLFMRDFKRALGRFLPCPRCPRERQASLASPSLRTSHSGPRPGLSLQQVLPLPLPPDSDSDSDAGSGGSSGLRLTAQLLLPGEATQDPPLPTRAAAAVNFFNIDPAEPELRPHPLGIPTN

D(1A) dopamine receptor [19] = biological target: T2, D(1A) dopamine receptor; assay: Binding affinity against Dopamine receptor D1; outline: as §1
D(2) dopamine receptor [20] = biological target: T3, D(2) dopamine receptor; assay: Binding affinity against Dopamine receptor D2; outline: as §1
Histamine H1 receptor [21] = biological target: T8, Histamine H1 receptor (Homo sapiens, UniProt P35367); assay: Binding affinity against Histamine H1 receptor; outline: as §1
T8 sequence (P35367 whole entry): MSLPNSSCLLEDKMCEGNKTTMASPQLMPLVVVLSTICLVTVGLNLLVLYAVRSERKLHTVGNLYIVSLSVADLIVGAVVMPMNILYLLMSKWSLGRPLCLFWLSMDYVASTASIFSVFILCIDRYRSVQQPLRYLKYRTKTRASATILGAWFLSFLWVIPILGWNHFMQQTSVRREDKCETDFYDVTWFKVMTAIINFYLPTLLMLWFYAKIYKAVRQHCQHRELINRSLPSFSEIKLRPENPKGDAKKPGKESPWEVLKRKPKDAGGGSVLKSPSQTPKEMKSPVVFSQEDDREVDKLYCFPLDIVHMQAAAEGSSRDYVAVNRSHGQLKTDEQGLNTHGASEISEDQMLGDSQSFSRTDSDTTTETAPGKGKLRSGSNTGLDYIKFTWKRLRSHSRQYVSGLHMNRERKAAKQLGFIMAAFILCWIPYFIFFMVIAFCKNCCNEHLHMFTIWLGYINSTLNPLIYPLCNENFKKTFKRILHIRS

Rattus norvegicus [22] = assay: Compound was evaluated for the percentage of rats disrupted following a dose of 0.02 mg/kg and 0.049 uM/kg; format: functional; outline: as §3
Rattus norvegicus [23] = assay: Compound was evaluated for the percentage of rats selecting the drug lever (SDL) following a dose of 0.02 mg/kg and 0.049 uM/kg; format: functional
Rattus norvegicus [24] = assay: Compound was evaluated for the percentage of rats selecting the drug lever (SDL) following a dose of 0.04 mg/kg and 0.097 uM/kg; format: functional
Rattus norvegicus [25] = assay: Compound was evaluated for the percentage of rats selecting the drug lever (SDL) following a dose of 0.16 mg/kg and 0.388 uM/kg; format: functional
Outline: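 Test drug was given ip 30 min before sessions run under extinction, with ≥8 rats per dose. The first lever reaching 50 presses scored as selected. No completion within 5 min counted as disruption.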

Rattus norvegicus [26] = assay: Compound was evaluated for effective dose measured in mg/kg following a dose of 0.04 mg/kg and 0.097 uM/kg (95%CI); format: functional
Rattus norvegicus [27] = assay: Compound was evaluated for effective dose measured in mg/kg following a dose of 0.08 mg/kg and 0.194 uM/kg (95%CI); range 0.030-0.075; format: functional
[28] = biological target: 5-hydroxytryptamine receptor 7 (Homo sapiens, UniProt P34969); assay: Binding affinities against 5-hydroxytryptamine 7 receptor
Sequence of 5-hydroxytryptamine receptor 7 (P34969 whole entry): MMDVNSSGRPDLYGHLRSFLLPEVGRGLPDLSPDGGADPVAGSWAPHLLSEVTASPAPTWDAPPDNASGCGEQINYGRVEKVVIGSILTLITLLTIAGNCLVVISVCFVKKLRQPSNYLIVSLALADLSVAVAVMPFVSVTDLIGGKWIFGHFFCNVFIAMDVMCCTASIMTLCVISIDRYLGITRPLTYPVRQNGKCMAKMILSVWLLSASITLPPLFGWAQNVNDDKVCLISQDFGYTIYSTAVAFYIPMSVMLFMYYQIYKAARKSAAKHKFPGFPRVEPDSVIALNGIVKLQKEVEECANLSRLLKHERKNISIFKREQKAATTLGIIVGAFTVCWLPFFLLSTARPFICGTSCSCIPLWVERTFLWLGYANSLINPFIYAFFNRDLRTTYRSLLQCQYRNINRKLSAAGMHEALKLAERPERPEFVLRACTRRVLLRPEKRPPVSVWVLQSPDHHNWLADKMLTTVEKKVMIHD

[29] = biological target: T9, 5-hydroxytryptamine receptor 5A (Homo sapiens, UniProt P47898); assay: Binding affinities against 5-hydroxytryptamine 5A receptor; outline: as §1
T9 sequence (P47898 whole entry): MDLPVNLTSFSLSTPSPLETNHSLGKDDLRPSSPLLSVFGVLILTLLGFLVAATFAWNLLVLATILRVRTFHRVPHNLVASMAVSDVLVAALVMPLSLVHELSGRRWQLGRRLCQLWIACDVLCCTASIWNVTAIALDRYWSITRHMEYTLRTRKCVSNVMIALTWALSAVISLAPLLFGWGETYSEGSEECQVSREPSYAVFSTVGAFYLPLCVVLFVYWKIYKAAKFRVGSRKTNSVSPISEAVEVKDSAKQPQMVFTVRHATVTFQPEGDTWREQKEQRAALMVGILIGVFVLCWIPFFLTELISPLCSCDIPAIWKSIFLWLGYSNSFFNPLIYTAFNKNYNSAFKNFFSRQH

[30] = biological target: T5, 5-hydroxytryptamine receptor 1A; assay: Binding affinity towards 5-hydroxytryptamine 1A receptor using [3H]8-OH-DPAT as radioligand
[31] = biological target: T1, 5-hydroxytryptamine receptor 1D; assay: Binding affinities towards 5-hydroxytryptamine 1D receptor alpha; outline: as §1
[32] = biological target: T6, 5-hydroxytryptamine receptor 2B; assay: Binding affinities towards 5-hydroxytryptamine 2B receptor; outline: as §1
[33] = biological target: T9, 5-hydroxytryptamine receptor 5A; assay: Binding affinities towards 5-hydroxytryptamine 5A receptor
[34] = biological target: T7, 5-hydroxytryptamine receptor 6; assay: Binding affinities towards 5-hydroxytryptamine 6 receptor; outline: as §2
D(1A) dopamine receptor [35] = biological target: T2, D(1A) dopamine receptor; assay: Binding affinity towards Dopamine receptor D1; outline: as §1
Histamine H1 receptor [36] = biological target: T8, Histamine H1 receptor; assay: Binding affinity towards Histamine H1 receptor; outline: as §2
Rattus norvegicus [37] = assay: Compound was evaluated for effective dose measured in mg/kg following a dose of 0.04 mg/kg and 0.097 uM/kg (95%CI); range 0.027-0.11; format: functional
Rattus norvegicus [38] = assay: Compound was evaluated for the percentage of rats selecting the drug lever (SDL) following a dose of 0.08 mg/kg and 0.194 uM/kg; format: functional
Rattus norvegicus [39] = assay: Compound was evaluated for effective dose measured in nmol/kg following a dose of 0.04 mg/kg and 0.097 uM/kg (95%CI); format: functional
Rattus norvegicus [40] = assay: Compound was evaluated for the percentage of rats disrupted following a dose of 0.01 mg/kg and 0.025 uM/kg; format: functional; outline: as §3
Rattus norvegicus [41] = assay: Compound was evaluated for the percentage of rats selecting the drug lever (SDL) following a dose of 0.01 mg/kg and 0.025 uM/kg; format: functional
Rattus norvegicus [42] = assay: Compound was evaluated for effective dose measured in mg/kg following a dose of 0.04 mg/kg and 0.097 uM/kg (95%CI); range 0.007-0.016; format: functional
Rattus norvegicus [43] = assay: Compound was evaluated for effective dose measured in mg/kg following a dose of 0.02 mg/kg and 0.049 uM/kg (95%CI); format: functional

## CCN(CC)C(=O)[C@@H]1C=C2c3cccc4[nH]cc(c34)C[C@H]2N(C)C1 [LYSERGIDE]
[1]
  Ki: 93 nM
[2]
  Ki: 3.9 nM
D(1A) dopamine receptor [3]
  Ki: 180 nM
D(2) dopamine receptor [4]
  Ki: 120 nM
D(4) dopamine receptor
  Ki: 56 nM
D(3) dopamine receptor
  Ki: 27 nM
D(1B) dopamine receptor
  Ki: 340 nM
Rattus norvegicus [5]
  D: 0%
Rattus norvegicus [6]
  D: 0%
Rattus norvegicus [7]
  D: 0%
Rattus norvegicus [8]
  D: 0%
Rattus norvegicus [9]
  ED50: 0.032 µmol/kg
Rattus norvegicus [10]
  SDL: 100%
Rattus norvegicus [11]
  SDL: 75%
Rattus norvegicus [12]
  SDL: 17%
Rattus norvegicus [13]
  SDL: 58%
Rattus norvegicus [14]
  ED50: 0.045 µmol/kg

## C[C@@H]1C[C@H](C)N1C(=O)[C@@H]1C=C2c3cccc4[nH]cc(c34)CC2N(C)C1 (some centres not stated)
[15]
  Ki: 1.1 nM
[1]
  Ki: 200 nM
[16]
  Ki: 3.7 nM
[17]
  Ki: 44 nM
[18]
  Ki: 13 nM
D(1A) dopamine receptor [19]
  Ki: 230 nM
D(2) dopamine receptor [20]
  Ki: 60 nM
Histamine H1 receptor [21]
  Ki: 500 nM
Rattus norvegicus [22]
  D: 12%
Rattus norvegicus [23]
  D: 0%
Rattus norvegicus [24]
  D: 0%
  SDL: 33%
Rattus norvegicus [25]
  ED50: 0.03 mg/kg
Rattus norvegicus [26]
  D: 20%
  SDL: 70%
Rattus norvegicus [27]
  ED50: 0.047 mg/kg
[28]
  Ki: 12 nM
[29]
  Ki: 16 nM

## C[C@@H]1C[C@@H](C)N1C(=O)[C@@H]1C=C2c3cccc4[nH]cc(c34)CC2N(C)C1 (some centres not stated)
[30]
  Ki: 6.8 nM
[1]
  Ki: 140 nM
[31]
  Ki: 2 nM
[32]
  Ki: 310 nM
[33]
  Ki: 13 nM
[34]
  Ki: 61 nM
D(1A) dopamine receptor [35]
  Ki: 340 nM
D(2) dopamine receptor [4]
  Ki: 330 nM
Histamine H1 receptor [36]
  Ki: 1400 nM
Rattus norvegicus [22]
  D: 0%
Rattus norvegicus [23]
  D: 0%
Rattus norvegicus [24]
  D: 10%
Rattus norvegicus [37]
  SDL: 80%
Rattus norvegicus [38]
  ED50: 0.027 mg/kg
Rattus norvegicus [38]; 0.08 mg/kg
  SDL: 25% and 56%
Rattus norvegicus [25]
  SDL: 40%
Rattus norvegicus [26]
  D: 17%
  ED50: 0.055 mg/kg
Rattus norvegicus [39]
  ED50: 0.066 µmol/kg

## C[C@H]1C[C@H](C)N1C(=O)[C@@H]1C=C2c3cccc4[nH]cc(c34)CC2N(C)C1 (some centres not stated)
[30]
  Ki: 0.45 nM
[1]
  Ki: 280 nM
[31]
  Ki: 2.4 nM
[32]
  Ki: 27 nM
[33]
  Ki: 27 nM
[34]
  Ki: 15 nM
D(1A) dopamine receptor [35]
  Ki: 290 nM
D(2) dopamine receptor [4]
  Ki: 110 nM
Histamine H1 receptor [36]
  Ki: 2500 nM
Rattus norvegicus [40]
  D: 6%
Rattus norvegicus [22]
  ED50: 0.025 µmol/kg
Rattus norvegicus [41]
  D: 7%
Rattus norvegicus [23]
  D: 0%
Rattus norvegicus [24]
  SDL: 67% and 90%
Rattus norvegicus [42]
  SDL: 100%
Rattus norvegicus [38]
  SDL: 50%
Rattus norvegicus [43]
  D: 0%
  ED50: 0.01 mg/kg
